IMP-1 inh: blocks Pseudomonas aeruginosa IMP-1 metallo-beta-lactamase; purified IMP-1, nitrocefin hydrolysis, epi-absorbance fluorescence; inhibition, % at 5.6 µM; actives 0.45% (n = 290,000);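 active means inhibition above the mean plus 3 SD of all compounds in the same screening run, cut at about 4.5% in these data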;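 further: 0% = IMP-1 with DMSO and 100% = DMSO wells lacking enzyme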
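assay system = purified recombinant IMP-1 metallo-beta-lactamase enzyme | schedule = 15 min preincubation plus 25 min reaction at 25 °C | signal = Epi-absorbance fluorescence, 480 nm excitation, 530 nm emission | read-out basis = percent inhibition from optical density relative to buffer-blank wells | controls = IMP-1 with DMSO as 0%, enzyme-free DMSO as 100%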
VIM-2 inh: inhibitors of Pseudomonas aeruginosa VIM-2 metallo-beta-lactamase; inhibition, % at 5.6 µM; purified VIM-2, nitrocefin hydrolysis, epi-absorbance fluorescence; actives 0.89% (n = 290,000);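 active means inhibition above the mean of all tested compounds plus 3 SD, cutoff set per screening run, cut at about 7.5% in these data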;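 further: red hydrolysis product quenches plate fluorescence so inhibitors raise well fluorescence; 0% = enzyme with DMSO and 100% = DMSO without enzyme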
core dimer inh: blocks dimerization of HCV core protein; TR-FRET GST/Flag-core106 dimerization, 1536-well; inhibition, % at 5 µM; actives 0.33% (n = 300,000);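 active means inhibition above the mean of all tested compounds plus 3 SD, set per screening campaign, cut at about 45% in these data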
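Material: Tagged HCV core106 pair (GST and Flag) | Amount: GST-core106 13.5 nM, Flag-core106 17 nM | Medium: KF-containing HEPES buffer, pH 7.45, DTT, CHAPS, BSA | Reagent: Eu donor and XL665 acceptor anti-tag antibodies | Schedule: 4 h at 22.5 °C | Technique: Time-resolved FRET, ex 340 nm, em 617 and 671 nm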
FID counter: counter-screen for HCV NS3 helicase inhibitors: DNA intercalator displacement; actives 0.17% (n = 290,000); AID 1845; inhibition, % at 7.9 µM; DNA fluorescent intercalator displacement, fluorescence; in the data active means inhibition above about 37%;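 further: 0% = vehicle and 100% = reference compound; higher means more ethidium bromide displaced from hairpin DNA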
Numbers without * were called inactive; . = not tested or not shown. Shown are actives, neighbours in structure and some others; about 1.6% of the full set was active somewhere.

SMILES	IMP-1 inh	VIM-2 inh	core dimer inh	FID counter
CN(C)CCCN(C(=O)c1ccc(S(=O)(=O)N2CCOCC2)cc1)c1nc2cc3c(cc2s1)OCO3	0	-1	-2	25
Cc1ccc(-c2nc(Nc3cccc(C)c3)sc2CC(=O)O)cc1	0	0	-5	-10
COc1ccc(S(=O)(=O)NC2CCSc3ccccc32)cc1OC (configuration not stated)	-3	-4	-10	-26
Cc1ccc(NC(=O)c2cc(-c3cccs3)on2)cc1	1	-1	18	-6
CC(=O)c1ccc2c(c1)C1C=CCC1C(c1ccc(S(=O)(=O)N3CCOCC3)cc1)N2 (configuration not stated)	-2	-3	79*	-11
NC(=O)C1(N2CCCCC2)CCN(C(=S)Nc2cccc(Cl)c2)CC1	-6	-6	4	-7
Fc1ccc(NC(=S)NCc2ccccn2)cc1	0	1	0	0
Oc1ccc2ccccc2c1/C=N/Nc1nnc(-c2ncc[nH]2)c2ccccc12	36*	-4	-2	-1
O=C(NCCc1c[nH]c2ccccc12)c1cnc2n(c1=O)CCS2	0	1	-7	2
O=C(NCCCN1CCCCC1)c1ccc2c(c1)NC(=O)C(N1CCCCC1)S2 (configuration not stated)	5.2*	0	-2	1
CCN(CC(=O)NCc1ccc(F)cc1)Cc1cc(=O)n2ccsc2n1	7.6*	-4	2	-1
C[C@H]1c2cccc(O)c2C(O)=C2C(=O)C3(O)C(O)=C(C(N)=O)C(=O)[C@@H](N(C)C)[C@@H]3[C@@H](O)[C@@H]21 (some centres not stated)	.	.	-1	.
Cc1ccc(NC(=O)c2ccccc2-c2cc(C)no2)cc1	-1	-2	1	-4
COc1ccc(-c2oc3cc(OC)c(O)c(OC)c3c(=O)c2OC)cc1O	-2	12*	1	-17
CCn1c2ccccc2c2nnc(SCC(=O)N3CC(C)OC(C)C3)nc21 (configuration not stated)	-1	8.3*	1	-25
CC(C)(c1ccccc1)c1ccc(OCCCNCCO)cc1	5.4*	-2	-6	22
c1ccc(-n2nnnc2Oc2ccc(-n3ccnc3)cc2)cc1	-4	11*	5	-10
O=C(NNC(=O)c1ccc(Oc2ccc(C3SCCS3)cc2)o1)c1ccc(Cl)cc1	5.2*	-1	9	-9
COc1ccc(NS(=O)(=O)c2ccc3c(c2)[C@H]2C=CC[C@H]2[C@@H](c2ccc(C(=O)O)cc2)N3)cc1	22*	2	23	21
CCOc1ccccc1NC(=O)CSc1nc2nc(-c3cccs3)cc(C(F)(F)F)c2c(=O)[nH]1	-3	-1	26	-17
Cc1cccc(C)c1N1C(=O)[C@@H]2C(c3ccccc3Cl)=NO[C@@H]2C1=O	-3	-2	1	-11
CCCC(=O)Nc1ccccc1NC(C)=O	5.3*	-1	-4	-4
c1ccc2[nH]c(CSc3ncnc4c3oc3ccccc34)nc2c1	-7	-1	3	-3
CCOc1ccccc1CNC(CC)CO (configuration not stated)	-2	-1	1	0
O=C1c2cccc(OCc3ccc(F)cc3)c2CCN1Cc1ccccc1	6.1*	-2	8	-1
SMILES	IMP-1 inh	VIM-2 inh	core dimer inh	FID counter
COc1ccc(-c2csc3nc(-c4ccc(C)cc4)oc(=O)c23)cc1OC	-1	-3	50*	-2
COc1cc(CNC(=O)CCn2nc(C)c3c(C)n(-c4ccccc4)nc3c2=O)cc(OC)c1OC	-2	-1	2	-34
Cc1cc(C(=O)N/N=C\c2cc(C(C)(C)C)ccc2O)n[nH]1	-3	-6	0	-26
CCn1cc(S(=O)(=O)c2ccc(C)cc2)c(=O)c2cc(F)c(N3CCN(C)CC3)cc21	0	7.9*	11	9
C=CCn1c(SCC(=O)N2CCN(C(=O)c3ccco3)CC2)nc2sc(CC)cc2c1=O	-1	12*	-3	-31
CC(C)c1cc(C(=O)N2CCCC(Nc3ccc(F)cc3)C2)nc(N)n1 (configuration not stated)	-2	-1	1	-21
Cc1c(CCC(=O)O)c(=O)oc2c(C)c3occ(-c4ccc(Br)cc4)c3cc12	24*	4	.	-26
Cc1ccc(-c2nc3c(c(SCC(=O)N4CCOCC4)n2)Cc2c(CO)cnc(C)c2O3)cc1	8.9*	3	9	-43
COc1ccc(-c2cc(=O)oc3cc(O)ccc23)cc1	-1	8.6*	-4	-4
Cc1cc(C)n2c(=O)c3ccc(Cl)cc3nc2c1C#N	-1	4	52*	-1
C/C(=N\NC(=O)C(N)=O)c1cccc([N+](=O)[O-])c1	15*	-2	-1	-3
O=C(CSc1nnc(Cn2nnc(-c3ccccc3)n2)n1-c1ccccc1)Nc1ccc(F)cc1	-2	-3	4	-22

Screens as filed in PubChem BioAssay.
